Test results: ChEMBL document CHEMBL4033797, “Discovery of [ cis-3-({(5 R)-5-[(7-Fluoro-1,1-dimethyl-2,3-dihydro-1 H-inden-5-yl)carbamoyl]-2-methoxy-7,8-dihydro-1,6-naphthyridin-6(5 H)-yl}carbonyl)cyclobutyl]acetic Acid (TAK-828F) as a Potent, Selective, and Orally Available Novel Retinoic Acid Receptor-Related Orphan Receptor γt Inverse …” (J Med Chem, 2018)
Activity calls are given as the source filed them. No cut-off for these calls is given here.

Legend:
[1] = Oral bioavailability in mouse at 1 mg/kg administered via cassette dosing; format: ADME, organism-based; settings: in vivo
Outline: (§1)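 Mice received a single oral 1 mg/kg dose in cassette format. Plasma was sampled over 8 h for Cmax, Tmax, AUC0–8h, MRT and oral bioavailability (F). Values are means of three determinations.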

[2] = Lipophilicity, log D of the compound at pH 7.4; format: physicochemical; settings: buffer
[3] = AUC (0 to 8 hrs) in mouse at 1 mg/kg, po administered via cassette dosing; format: ADME, organism-based; parameters: time < 8 hr, dose 1 mg/kg, route oral; settings: in vivo; outline: as §1
Mus musculus [4] = experiment: In vivo inverse agonist activity at RORgammat in po dosed C57BL/6 mouse assessed as inhibition of IL-23-induced IL-17A cytokine expression; format: functional
Mus musculus [5] = experiment: In vivo inverse agonist activity at RORgammat in po dosed C57BL/6 mouse assessed as inhibition of IL-23-induced IL-17A expression administered as bid; format: functional, organism-based
Outline: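 Mice were dosed orally twice daily at 0.3, 1 and 3 mg/kg. IL-17A expression induced by IL-23 was then measured, and an effective dose was derived from the dose–response.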

Mus musculus [6] = experiment: Anti-inflammatory activity against IL-23 induced po dosed mouse psoriasis model; format: functional, organism-based
[7] = target: T1, Nuclear receptor ROR-alpha (Homo sapiens, UniProt P35398); experiment: Inverse agonist activity at human RORalpha expressed in human Jurkat cells assessed as inhibition of transcriptional activity after 10 mins by human IL-17 ROR response element driven-bright-glo luciferase reporter gene assay; format: cell-based
T1 sequence (P35398 whole entry): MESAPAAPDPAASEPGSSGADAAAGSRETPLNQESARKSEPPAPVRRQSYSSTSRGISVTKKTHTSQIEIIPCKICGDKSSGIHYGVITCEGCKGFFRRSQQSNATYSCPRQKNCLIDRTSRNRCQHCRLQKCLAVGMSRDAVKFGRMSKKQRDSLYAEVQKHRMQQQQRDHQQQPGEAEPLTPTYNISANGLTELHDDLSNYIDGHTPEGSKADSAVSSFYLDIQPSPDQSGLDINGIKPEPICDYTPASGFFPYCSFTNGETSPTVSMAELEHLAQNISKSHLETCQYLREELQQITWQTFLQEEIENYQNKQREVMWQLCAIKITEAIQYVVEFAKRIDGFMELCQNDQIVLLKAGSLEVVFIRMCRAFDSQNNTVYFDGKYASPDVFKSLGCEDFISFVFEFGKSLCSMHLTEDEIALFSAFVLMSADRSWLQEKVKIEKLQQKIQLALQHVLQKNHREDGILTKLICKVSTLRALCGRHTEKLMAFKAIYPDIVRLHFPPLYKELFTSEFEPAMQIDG
Outline: (§2)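 Cell-based reporter assay in human Jurkat cells carrying human RORα or RORβ. Inhibition of transcriptional activity was read as luciferase activity and reported as IC50.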

[8] = target: T2, Nuclear receptor ROR-beta (Homo sapiens, UniProt Q92753); experiment: Inverse agonist activity at human RORbeta expressed in human Jurkat cells assessed as inhibition of transcriptional activity after 10 mins by human IL-17 ROR response element driven-bright-glo luciferase reporter gene assay; format: cell-based; outline: as §2
T2 sequence (Q92753 whole entry): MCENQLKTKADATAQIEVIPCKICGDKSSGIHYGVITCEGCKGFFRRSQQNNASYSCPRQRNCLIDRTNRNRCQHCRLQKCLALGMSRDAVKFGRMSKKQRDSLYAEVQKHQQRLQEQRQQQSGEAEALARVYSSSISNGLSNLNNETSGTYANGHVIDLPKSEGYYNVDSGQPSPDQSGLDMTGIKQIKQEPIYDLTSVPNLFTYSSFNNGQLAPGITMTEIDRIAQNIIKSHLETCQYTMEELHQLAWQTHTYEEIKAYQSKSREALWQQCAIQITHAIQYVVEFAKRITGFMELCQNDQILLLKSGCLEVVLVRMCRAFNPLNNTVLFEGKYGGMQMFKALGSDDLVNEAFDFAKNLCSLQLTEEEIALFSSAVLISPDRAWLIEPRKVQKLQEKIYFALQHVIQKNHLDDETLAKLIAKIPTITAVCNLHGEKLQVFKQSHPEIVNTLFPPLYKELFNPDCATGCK

[9] = Cmax in mouse at 1 mg/kg, po administered via cassette dosing; format: ADME, organism-based; parameters: dose 1 mg/kg, route oral; settings: in vivo; outline: as §1
[10] = Tmax in mouse at 1 mg/kg, po administered via cassette dosing; format: ADME, organism-based; settings: in vivo; outline: as §1
Mus musculus [11] = experiment: (§3) Anti-inflammatory activity against MOG (35 to 55 residues)-induced EAE C57BL/6 mouse model assessed as inhibition of development of clinical symptoms at 1 mg/kg, administered bid via oral gavage measured after 28 days post Mycobacterium tuberculosis H37Ra/ MOG (35 to 55 residues)/pertussis toxin immunization; format: functional; settings: C57BL/6, po, 672 h
Outline: (§4)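 Mice immunized with MOG peptide received oral drug in 0.5% methylcellulose vehicle bid for 28 days. EAE clinical score was recorded from day 0 to day 28, along with cumulative clinical score. Groups were 12 MOG-immunized mice per group plus 4 healthy controls, reported as mean ± S.E. Comparison was against vehicle-treated immunized controls by one-tailed Shirley-Williams test (p<0.025).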

[12] = MRT in mouse at 1 mg/kg, po administered via cassette dosing; format: ADME, organism-based; settings: in vivo; outline: as §1
Mus musculus [13] = experiment: Anti-inflammatory activity in activated T cell transfer po dosed mouse colitis model; format: functional, organism-based
Mus musculus [14] = experiment: as §3, with “3” for “1”; format: functional; settings: C57BL/6, po, 672 h; outline: as §4

SMILES | bioavailability [1] [%] | logD [2] | AUC(0-t) at 8 h [3] [ng·h/mL] | further results
COc1ccc2c(n1)CCN(C(=O)CCCC(=O)O)[C@H]2C(=O)Nc1cc(F)c([Si](C)(C)C)c(F)c1 | 51 | 4.04 | 2880 | 
COc1ccc2c(n1)CCN(C(=O)[C@H]1C[C@H](CC(=O)O)C1)[C@H]2C(=O)Nc1cc(F)c2c(c1)CCC2(C)C |  | 3.54 |  | 
COc1ccc2c(n1)CCN(C(=O)N1CC(CC(=O)O)C1)[C@H]2C(=O)Nc1cc(F)c2c(c1)CCC2(C)C |  | 3.42 |  | 
COc1ccc2c(c1)CCN(C(=O)CCCC(=O)O)[C@H]2C(=O)Nc1cc(F)c2c(c1)CCC2(C)C | 91 | 3.37 | 3440 | inhibition (Mus musculus [4]): Dose-dependent effect
COc1ccc2c(n1)CCN(C(=O)C[C@H]1C[C@@H](C(=O)O)C1)[C@H]2C(=O)Nc1cc(F)c2c(c1)CCC2(C)C |  | 3.51 |  | 
COc1ccc2c(n1)CCN(C(=O)[C@H]1C[C@@H](C(=O)O)C1)[C@H]2C(=O)Nc1cc(F)c2c(c1)CCC2(C)C |  | 3.39 |  | 
COc1ccc2c(n1)CCN(C(=O)[C@H]1C[C@H](C(=O)O)C1)[C@H]2C(=O)Nc1cc(F)c2c(c1)CCC2(C)C |  | 3.46 |  | 
COc1ccc2c(c1)CCN(C(=O)CCCC(=O)O)[C@H]2C(=O)Nc1cc(F)c([Si](C)(C)C)c(F)c1 |  | 3.96 |  | inhibition (Mus musculus [4]): Dose-dependent effect; ED80 (Mus musculus [4]; C57BL/6, po): 7.6 mg/kg
COCC(C)(C)c1c(F)cc(NC(=O)[C@H]2c3ccc(OC)cc3CCN2C(=O)CCCC(=O)O)cc1F | 78 | 3.16 | 389 | 
COc1ccc2c(c1)CCN(C(=O)CCCC(=O)O)[C@H]2C(=O)Nc1cc(F)c(C(C)(C)C)c(F)c1 | 62 | 3.77 | 2840 | 
COc1ccc2c(n1)CCN(C(=O)[C@H]1C[C@@H](CC(=O)O)C1)[C@H]2C(=O)Nc1cc(F)c2c(c1)CCC2(C)C |  | 3.53 | 10100 | inhibition (Mus musculus [5]): Dose-dependent effect; Activity (Mus musculus [6]): Active; IC50 [7]: ≥ 30 µM; IC50 [8]: ≥ 30 µM; Cmax [9]: 1560 ng/mL; Tmax [10]: 2.3 h; inhibition in vivo at 1 mg/kg (Mus musculus [11]): 50%; MRT [12]: 4.1 h; Activity (Mus musculus [13]): Active; inhibition in vivo at 3 mg/kg (Mus musculus [14]): 44%
COc1ccc2c(n1)CCN(C(=O)CCCC(=O)O)[C@H]2C(=O)Nc1cc(F)c2c(c1)CCC2(C)C | 58 | 3.39 | 2620 | inhibition (Mus musculus [4]): Dose-dependent effect
COc1ccc2c(n1)CCN(C(=O)C1CN(CC(=O)O)C1)[C@H]2C(=O)Nc1cc(F)c2c(c1)CCC2(C)C |  | 3.39 |  | 
COc1ccc2c(n1)CCN(C(=O)C[C@H]1C[C@H](C(=O)O)C1)[C@H]2C(=O)Nc1cc(F)c2c(c1)CCC2(C)C |  | 3.49 |  | 
